According to ChEMBL document CHEMBL4052710 (Bioorg Med Chem Lett, 2017):

Columns and labels:
[1] = biological target: CDK4/Cyclin D3 (Homo sapiens) (UniProt P11802+P30281); test: Inhibition of human CDK4/CyclinD3 at 1 uM by enzymatic radiometric assay; assay type: protein-complex assay
Summary of the method: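 Kinase panel run through the Eurofins KinaseProfiler, with compound at a fixed 1 µM. Values are means of two independent experiments.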

[2] = biological target: Vascular endothelial growth factor receptor 2 (Homo sapiens, UniProt P35968); test: Inhibition of human VEGFR2 at 1 uM by enzymatic radiometric assay
Vascular endothelial growth factor receptor 2, sequence (P35968 whole entry): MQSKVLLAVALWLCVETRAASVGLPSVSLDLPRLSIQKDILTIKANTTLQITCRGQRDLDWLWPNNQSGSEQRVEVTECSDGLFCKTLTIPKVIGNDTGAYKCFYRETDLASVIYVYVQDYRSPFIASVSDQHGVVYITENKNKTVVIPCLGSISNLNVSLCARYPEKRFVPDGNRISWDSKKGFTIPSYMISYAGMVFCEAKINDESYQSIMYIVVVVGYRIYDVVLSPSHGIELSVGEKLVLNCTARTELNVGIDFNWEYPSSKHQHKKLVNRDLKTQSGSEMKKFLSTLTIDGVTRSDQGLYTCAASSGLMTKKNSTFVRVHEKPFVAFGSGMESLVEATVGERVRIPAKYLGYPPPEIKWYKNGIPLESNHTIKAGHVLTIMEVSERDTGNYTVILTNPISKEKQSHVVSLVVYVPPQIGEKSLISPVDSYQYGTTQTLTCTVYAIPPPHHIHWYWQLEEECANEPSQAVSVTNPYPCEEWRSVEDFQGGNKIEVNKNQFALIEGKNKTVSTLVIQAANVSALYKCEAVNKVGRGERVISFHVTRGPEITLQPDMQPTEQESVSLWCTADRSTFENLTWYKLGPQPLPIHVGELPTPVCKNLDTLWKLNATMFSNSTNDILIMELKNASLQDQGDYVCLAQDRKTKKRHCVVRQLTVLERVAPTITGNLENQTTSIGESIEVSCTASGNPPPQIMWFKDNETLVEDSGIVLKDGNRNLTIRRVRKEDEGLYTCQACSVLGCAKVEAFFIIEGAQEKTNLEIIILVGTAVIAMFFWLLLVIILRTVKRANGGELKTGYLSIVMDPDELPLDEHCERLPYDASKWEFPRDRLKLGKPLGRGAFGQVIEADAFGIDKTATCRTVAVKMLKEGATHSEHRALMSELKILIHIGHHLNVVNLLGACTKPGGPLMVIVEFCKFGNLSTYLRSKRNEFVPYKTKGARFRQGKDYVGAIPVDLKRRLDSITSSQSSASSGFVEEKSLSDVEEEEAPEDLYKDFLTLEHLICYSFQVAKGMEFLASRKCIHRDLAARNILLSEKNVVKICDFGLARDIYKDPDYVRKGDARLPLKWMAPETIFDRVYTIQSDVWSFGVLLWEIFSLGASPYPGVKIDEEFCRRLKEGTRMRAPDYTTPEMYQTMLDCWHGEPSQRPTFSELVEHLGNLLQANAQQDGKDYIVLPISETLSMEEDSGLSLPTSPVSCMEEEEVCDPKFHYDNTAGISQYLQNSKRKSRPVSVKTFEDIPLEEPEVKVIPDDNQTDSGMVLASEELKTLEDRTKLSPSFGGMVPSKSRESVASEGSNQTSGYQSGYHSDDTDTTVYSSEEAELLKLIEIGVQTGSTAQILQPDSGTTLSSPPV

T47D [3] = test: Growth inhibition of human T47D cells incubated for 72 hrs at 10 uM by CCK8 assay; assay type: functional; conditions: read-out: GI
Summary of the method: (§1)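 CCK8 viability assay on a panel of human cancer cell lines, with an initial screen at fixed concentrations of 1 µM and 10 µM.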

T47D [4] = test: Growth inhibition of human T47D cells incubated for 72 hrs at 1 uM by CCK8 assay; assay type: functional; conditions: read-out: GI; summary of the method: as §1
A549 [5] = test: Growth inhibition of human A549 cells incubated for 72 hrs at 10 uM by CCK8 assay; assay type: functional; conditions: A549, 72 h, read-out: GI; summary of the method: as §1
A549 [6] = test: Growth inhibition of human A549 cells incubated for 72 hrs at 1 uM by CCK8 assay; assay type: functional; conditions: A549, 72 h, read-out: GI; summary of the method: as §1
NCI-H460 [7] = test: Growth inhibition of human H460 cells incubated for 72 hrs at 10 uM by CCK8 assay; assay type: functional; conditions: NCI-H460, 72 h, read-out: GI; summary of the method: as §1
NCI-H460 [8] = test: Growth inhibition of human H460 cells incubated for 72 hrs at 1 uM by CCK8 assay; assay type: functional; conditions: NCI-H460, 72 h, read-out: GI; summary of the method: as §1
NCI-H1299 [9] = test: Growth inhibition of human H1299 cells incubated for 72 hrs at 10 uM by CCK8 assay; assay type: functional; conditions: NCI-H1299, 72 h, read-out: GI; summary of the method: as §1
NCI-H1299 [10] = test: Growth inhibition of human H1299 cells incubated for 72 hrs at 1 uM by CCK8 assay; assay type: functional; conditions: NCI-H1299, 72 h, read-out: GI; summary of the method: as §1
OVCAR-5 [11] = test: Growth inhibition of human OVCAR5 cells incubated for 72 hrs at 10 uM by CCK8 assay; assay type: functional; conditions: OVCAR-5, 72 h, read-out: GI; summary of the method: as §1
OVCAR-5 [12] = test: Growth inhibition of human OVCAR5 cells incubated for 72 hrs at 1 uM by CCK8 assay; assay type: functional; conditions: OVCAR-5, 72 h, read-out: GI; summary of the method: as §1
SiHa [13] = test: Growth inhibition of human SiHa cells incubated for 72 hrs at 10 uM by CCK8 assay; assay type: functional; conditions: read-out: GI; summary of the method: as §1
SiHa [14] = test: Growth inhibition of human SiHa cells incubated for 72 hrs at 1 uM by CCK8 assay; assay type: functional; conditions: read-out: GI; summary of the method: as §1
HeLa [15] = test: Growth inhibition of human HeLa cells incubated for 72 hrs at 10 uM by CCK8 assay; assay type: functional; conditions: read-out: GI; summary of the method: as §1
HeLa [16] = test: Growth inhibition of human HeLa cells incubated for 72 hrs at 1 uM by CCK8 assay; assay type: functional; conditions: read-out: GI; summary of the method: as §1

Row | inhibition [1] [%] | inhibition [2] [%] | Structure (SMILES) | inhibition of growth at 10 µM (T47D [3]) [%] | inhibition of growth at 1 µM (T47D [4]) [%] | inhibition of growth at 10 µM (A549 [5]) [%] | inhibition of growth at 1 µM (A549 [6]) [%] | inhibition of growth at 10 µM (NCI-H460 [7]) [%] | inhibition of growth at 1 µM (NCI-H460 [8]) [%] | inhibition of growth at 10 µM (NCI-H1299 [9]) [%] | inhibition of growth at 1 µM (NCI-H1299 [10]) [%] | inhibition of growth at 10 µM (OVCAR-5 [11]) [%] | inhibition of growth at 1 µM (OVCAR-5 [12]) [%] | inhibition of growth at 10 µM (SiHa [13]) [%] | inhibition of growth at 1 µM (SiHa [14]) [%] | inhibition of growth at 10 µM (HeLa [15]) [%] | inhibition of growth at 1 µM (HeLa [16]) [%]
1 | 66 | 5 | Cc1cccc(NC(=O)C2(C(=O)Nc3ccc(Nc4ncc5cc(C(=O)N(C)C)n(C6CCCC6)c5n4)cc3)CC2)c1 | 95.3 | 45.7 | 86.1 | 35.2 | – | – | – | – | – | – | – | – | – | –
2 | 66 | -2 | COc1cccc(NC(=O)C2(C(=O)Nc3ccc(Nc4ncc5cc(C(=O)N(C)C)n(C6CCCC6)c5n4)cc3)CC2)c1 | 93.5 | 56.3 | 96 | 77.2 | – | – | – | – | – | – | – | – | – | –
3 | 76 | -7 | COC(=O)c1cccc(NC(=O)C2(C(=O)Nc3ccc(Nc4ncc5cc(C(=O)N(C)C)n(C6CCCC6)c5n4)cc3)CC2)c1 | – | – | 91 | 10.5 | – | – | – | – | – | – | – | – | – | –
4 | 44 | 15 | CN(C)C(=O)c1cc2cnc(Nc3ccc(NC(=O)C4(C(=O)Nc5cccc(Cl)c5)CC4)cc3)nc2n1C1CCCC1 | 92.6 | 39.3 | 90.7 | 8.3 | 101 | 44 | 84.1 | 47.9 | 88.1 | 15.5 | 97.3 | 16.2 | – | –
5 | 72 | 6 | CN(C)C(=O)c1cc2cnc(Nc3ccc(NC(=O)C4(C(=O)Nc5cccc(Br)c5)CC4)cc3)nc2n1C1CCCC1 | 94.6 | 29.1 | 92.2 | 20.2 | – | – | 77.5 | 46.6 | 89.6 | 0.04 | 92.5 | 13.9 | – | –
6 | 61 | 7 | CN(C)C(=O)c1cc2cnc(Nc3ccc(NC(=O)C4(C(=O)Nc5cccc(F)c5)CC4)cc3)nc2n1C1CCCC1 | -0.4 | -3.2 | 91.8 | 33.2 | 98.8 | 45.1 | 87 | 64.2 | 85.6 | 26.3 | 107 | 29.7 | – | –
7 | 53 | 29 | CN(C)C(=O)c1cc2cnc(Nc3ccc(NC(=O)C4(C(=O)Nc5cccc(C#N)c5)CC4)cc3)nc2n1C1CCCC1 | – | – | 73.6 | 70.8 | – | – | – | – | – | – | – | – | – | –
8 | 82 | 8 | CN(C)C(=O)c1cc2cnc(Nc3ccc(NC(=O)C4(C(=O)Nc5ccccc5)CC4)cc3)nc2n1C1CCCC1 | 93.9 | 52.8 | 88.8 | 75 | 95.9 | 42.4 | 90.5 | 71.2 | 77.1 | 52.1 | 106 | 58 | – | –
9 | 77 | 19 | COc1ccc(NC(=O)C2(C(=O)Nc3ccc(Nc4ncc5cc(C(=O)N(C)C)n(C6CCCC6)c5n4)cc3)CC2)cc1 | 96.1 | 76.4 | 78.5 | 74.4 | – | – | – | – | – | – | – | – | – | –
10 | 94 | 24 | CN(C)C(=O)c1cc2cnc(Nc3ccc(NC(=O)C4(C(=O)Nc5cccc(O)c5)CC4)cc3)nc2n1C1CCCC1 | 83.7 | 80.7 | – | – | 94.9 | 75.5 | 78.5 | 77.5 | 86 | 58.5 | 75.7 | -19.8 | 96.6 | 57

More lines, now with the values behind:

Row | Structure (SMILES) | inhibition [1] [%] | inhibition [2] [%] | inhibition of growth at 10 µM (T47D [3]) [%] | inhibition of growth at 1 µM (T47D [4]) [%] | inhibition of growth at 10 µM (A549 [5]) [%] | inhibition of growth at 1 µM (A549 [6]) [%] | inhibition of growth at 10 µM (NCI-H460 [7]) [%] | inhibition of growth at 1 µM (NCI-H460 [8]) [%] | inhibition of growth at 10 µM (NCI-H1299 [9]) [%] | inhibition of growth at 1 µM (NCI-H1299 [10]) [%] | inhibition of growth at 10 µM (OVCAR-5 [11]) [%] | inhibition of growth at 1 µM (OVCAR-5 [12]) [%] | inhibition of growth at 10 µM (SiHa [13]) [%] | inhibition of growth at 1 µM (SiHa [14]) [%] | inhibition of growth at 10 µM (HeLa [15]) [%] | inhibition of growth at 1 µM (HeLa [16]) [%]
11 | CN(C)C(=O)c1cc2cnc(Nc3ccc(NC(=O)C4(C(=O)Nc5ccc(Br)cc5)CC4)cc3)nc2n1C1CCCC1 | 48 | 26 | 94.3 | 21.1 | 90.3 | -6.6 | 96.4 | 31.5 | 76.9 | 27.6 | 87.8 | 13.7 | 98.8 | 23.2 | – | –
12 | CN(C)C(=O)c1cc2cnc(Nc3ccc(NC(=O)C4(C(=O)Nc5cccc(C(F)(F)F)c5)CC4)cc3)nc2n1C1CCCC1 | 26 | -10 | 92.7 | 9.7 | 89.2 | 15.7 | – | – | – | – | – | – | – | – | – | –
13 | CN(C)C(=O)c1cc2cnc(Nc3ccc(NC(=O)C4(C(=O)Nc5ccc(F)cc5)CC4)cn3)nc2n1C1CCCC1 | 85 | -3 | – | – | – | – | – | – | – | – | – | – | – | – | – | –
14 | Cc1ccc(NC(=O)C2(C(=O)Nc3ccc(Nc4ncc5cc(C(=O)N(C)C)n(C6CCCC6)c5n4)cc3)CC2)cc1 | 62 | 9 | 99.6 | 47.9 | 90.6 | 40.2 | – | – | 84.5 | – | 80.6 | – | 104 | 37 | – | –
15 | COC(=O)c1ccc(NC(=O)C2(C(=O)Nc3ccc(Nc4ncc5cc(C(=O)N(C)C)n(C6CCCC6)c5n4)cc3)CC2)cc1 | 77 | 2 | – | – | 92 | 77.1 | – | – | – | – | – | – | – | – | – | –
16 | CN(C)C(=O)c1cc2cnc(Nc3ccc(NC(=O)C4(C(=O)Nc5ccc(F)cc5)CC4)cc3F)nc2n1C1CCCC1 | 87 | 33 | 67.9 | 6.3 | – | – | 53 | 11.9 | 82.6 | 52.3 | 33 | -0.9 | 44.4 | 6.6 | 49.5 | 6.2
17 | CN(C)C(=O)c1cc2cnc(Nc3ccc(NC(=O)C4(C(=O)Nc5ccc(C(F)(F)F)cc5)CC4)cc3)nc2n1C1CCCC1 | 32 | 1 | 94.9 | 29.6 | 87.9 | -25.3 | – | – | – | – | – | – | – | – | – | –
18 | CN(C)C(=O)c1cc2cnc(Nc3ccc(N)cn3)nc2n1C1CCCC1 | – | – | 61.1 | 18.8 | – | – | 62 | -0.6 | 82.1 | 60.1 | 68 | 12.3 | 61.5 | -21.2 | 68.7 | 3.7
19 | CN(C)C(=O)c1cc2cnc(Nc3ccc(NC(=O)C4(C(=O)Nc5ccccc5F)CC4)cc3)nc2n1C1CCCC1 | 75 | -2 | 97.8 | 85.2 | 88.6 | 79.1 | 93.1 | 28.2 | 89.6 | 70.2 | 82.6 | 58 | 103 | 63.4 | – | –
20 | CN(C)C(=O)c1cc2cnc(Nc3ccc(NC(=O)C4(C(=O)Nc5ccc(C#N)cc5)CC4)cc3)nc2n1C1CCCC1 | 84 | 21 | – | – | 95 | 86.1 | – | – | – | – | – | – | – | – | – | –
21 | CN(C)C(=O)c1cc2cnc(Nc3ccc(NC(=O)C4(C(=O)Nc5ccc(Cl)cc5)CC4)cc3)nc2n1C1CCCC1 | 65 | 5 | 95 | 22.8 | 100 | 24.7 | 95.7 | 21.3 | 88.6 | 52.2 | 85.3 | 8.1 | – | -0.8 | – | –
22 | CN(C)C(=O)c1cc2cnc(Nc3ccc(N4CCN(C(=O)C5(C(=O)Nc6ccc(F)cc6)CC5)CC4)cn3)nc2n1C1CCCC1 | 97 | -8 | – | – | – | – | – | – | – | – | – | – | – | – | – | –
